Test results reported in ChEMBL document CHEMBL4422613, “Amarisolide F, an Acylated Diterpenoid Glucoside and Related Terpenoids from Salvia amarissima” (J Nat Prod, 2019).

Assays:
[1] = species on record: Homo sapiens; test: Inhibition of MDR protein in human MCF7/Vin cells cultured in absence of vinblastine assessed as reversal fold after 72 hrs by sulforhodamine B assay; type: cell-based
[2] = species on record: Homo sapiens; test: Inhibition of MDR protein in human MCF7/Vin cells cultured in presence of vinblastine assessed as reversal fold after 72 hrs by sulforhodamine B assay; type: cell-based
[3] = tested on: MDA-MB-231; test: Cytotoxicity against human MDA-MB-231 cells after 72 hrs by sulforhodamine B assay; type: functional, cell-based; conditions: MDA-MB-231, 72 h
[4] = tested on: HeLa; test: Cytotoxicity against human HeLa cells after 72 hrs by sulforhodamine B assay; type: functional, cell-based
[5] = tested on: HCT-15; test: Cytotoxicity against human HCT15 cells after 72 hrs by sulforhodamine B assay; type: functional, cell-based; conditions: HCT-15, 72 h
[6] = tested on: HCT-116; test: Cytotoxicity against human HCT116 cells after 72 hrs by sulforhodamine B assay; type: functional, cell-based; conditions: HCT-116, 72 h
[7] = tested on: MCF7; test: Cytotoxicity against human MCF7 cells after 72 hrs by sulforhodamine B assay; type: functional, cell-based; conditions: MCF7, 72 h
How it was run: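 Cells kept in RPMI 1640 with 10% FBS at 37 °C, 5% CO2 in humidified air. Log-phase cells were treated in triplicate with compound at 0.4–42.1 μM for 72 h.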

[8] = species on record: Homo sapiens; test: Inhibition of MDR protein in human MCF7/Vin cells cultured in absence of vinblastine assessed as reversal fold at 42.1 uM after 72 hrs by sulforhodamine B assay; type: cell-based
How it was run: (§1)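 Sensitive MCF-7 and MDR MCF-7/Vin cells in RPMI 1640 with 10% FBS at 37 °C, 5% CO2. The Vin+ stock was kept in medium with […] vinblastine and the Vin− stock in vinblastine-free medium. Cells were exposed to vinblastine (0.7 nM–11 μM) with or without compound (42.1 μM) for 72 h.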

[9] = species on record: Homo sapiens; test: Inhibition of MDR protein in human MCF7/Vin cells cultured in presence of vinblastine assessed as reversal fold at 42.1 uM after 72 hrs by sulforhodamine B assay; type: cell-based; how it was run: as §1
[10] = species on record: Homo sapiens; test: Inhibition of MDR protein in human MCF7/Vin cells cultured in absence of vinblastine assessed as reversal fold at 5 ug/ml after 72 hrs by sulforhodamine B assay; type: cell-based
[11] = species on record: Homo sapiens; test: Inhibition of MDR protein in human MCF7/Vin cells cultured in presence of vinblastine assessed as reversal fold at 5 ug/ml after 72 hrs by sulforhodamine B assay; type: cell-based
[12] = species on record: Homo sapiens; test: Inhibition of MDR protein in human MCF7/Vin cells cultured in absence of vinblastine assessed as reversal fold at 25 ug/ml after 72 hrs by sulforhodamine B assay; type: cell-based
[13] = species on record: Homo sapiens; test: Inhibition of MDR protein in human MCF7/Vin cells cultured in presence of vinblastine assessed as reversal fold at 25 ug/ml after 72 hrs by sulforhodamine B assay; type: cell-based

## O=C1C=CC[C@]2(O)C(=O)OC[C@@]12CCc1ccc(-c2ccoc2)oc1=O
[1]
  fold change (FC): 3.1
[2]
  fold change (FC): 5.8

## CC(=O)O[C@H]1O[C@@H](c2ccoc2)C[C@]12[C@H](C)C(=O)C[C@@]13COC(=O)C1=CC=C[C@H]32
[1]
  fold change (FC): 54
[2]
  fold change (FC): 2.6

## CC(=O)OC[C@H]1O[C@@H](OC(=O)[C@H]2CC[C@@]34COC(=O)[C@@]3(O)CC=C[C@@]4(O)[C@@]2(C)CC(=O)c2ccoc2)[C@H](O)[C@@H](O)[C@@H]1O
[3]
  IC50: > 42 µM
[4]
  IC50: > 42 µM
[5]
  IC50: > 42 µM
[6]
  IC50: > 42 µM
[7]
  IC50: > 42 µM
[8]
  fold change (FC): 2.1
[9]
  fold change (FC): 12

## COC(=O)[C@H]1[C@H]2C[C@@H]3c4[nH]c5cc(OC)ccc5c4CCN3C[C@H]2C[C@@H](OC(=O)c2cc(OC)c(OC)c(OC)c2)[C@@H]1OC
[10]
  fold change (FC): 5
[11]
  fold change (FC): 29.2

## C[C@@H]1C(=O)CC2=C(/C=C\C=C\[C@@]13C[C@@H](O)c1ccoc1[C@H]3O)C(=O)OC2
[12]
  fold change (FC): 8440
[13]
  fold change (FC): 10700
